ChEMBL document CHEMBL2163197, “Synthesis and antimitotic and tubulin interaction profiles of novel pinacol derivatives of podophyllotoxins” (2012)
Structures can show the parent of a compound that is named as a salt. The source made the active and inactive calls. The rule behind the calls is not given here.

What was measured:
[1] = system: A549; assay: Growth inhibition of human A549 cells after 72 hrs by SRB assay; type: functional; settings: A549, 72 h
Method in brief: (§1)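 Cell lines kept in RPMI with 10% FCS, 2 mM L-glutamine, penicillin/streptomycin at 37 °C, 5% CO2. Exposure 72 h to 10 concentrations from 10 to 0.0026 μg/mL. Cells fixed in 1% glutaraldehyde, stained with 0.4% SRB for 30 min, dye extracted in 10 mM Trizma base, absorbance read at 490 nm. GI50 from triplicate dose-response cultures by NCI algorithm; mean ± SD of three independent experiments.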

[2] = system: A549; assay: Antimitotic activity in human A549 cells assessed as induction of microtubule depolymerization at 0.05 to 100 uM after 20 hrs by Hoechst 33342 staining-based fluorescence microscopy; type: functional, cell-based
Method in brief: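 A-549 lung carcinoma cells plated at 150 000 cells/ml on coverslips, cultured overnight, then exposed to ligands or DMSO vehicle (residual DMSO <0.5%). Cells permeabilised with Triton X100, fixed in 3.7% formaldehyde, stained with DM1A anti-α-tubulin and FITC secondary, chromatin stained with 1 μg/mL Hoechst 33342. Examined by epifluorescence microscopy. Methods state 24 h exposure; legend states 20 h.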

[3] = system: SK-BR-3; assay: Growth inhibition of human SKBR3 cells after 72 hrs by SRB assay; type: functional; settings: SK-BR-3, 72 h; method in brief: as §1
[4] = system: A549; assay: Cell cycle arrest in human A549 cells assessed as accumulation at G2/M phase at 0.001 to 100 uM after 20 hrs by propidium iodide staining-based flow cytometry; type: functional
Method in brief: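 A-549 cells (180 000 per mL) incubated 20 h with ligands from 1 nM to 100 μM, with untreated and DMSO vehicle controls. Cells fixed in 70% ethanol, RNase-treated and stained with propidium iodide. DNA content read by flow cytometry to give percent of cells in each cycle phase. Lowest concentration giving G2/M arrest recorded.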

[5] = system: HT-29; assay: Growth inhibition of human HT-29 cells after 72 hrs by SRB assay; type: functional; settings: HT-29, 72 h; method in brief: as §1
[6] = species on record: Bos taurus; assay: Displacement of MTC from bovine brain tubulin colchicine binding site at 20 uM by fluorometric assay
Method in brief: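 Calf brain tubulin 10 μM with 10 μM MTC in 10 mM sodium phosphate, 0.1 mM GTP, pH 7.0, with 20 μM ligand. Excitation at 350 nm. Fluorescence emission spectra recorded and the decrease relative to tubulin-bound MTC taken as displacement from the colchicine site.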

[7] = species on record: Bos taurus; assay: Inhibition of bovine brain tubulin polymerization at 1 uM after 30 mins by spectrophotometric analysis

Compound	GI50 [1]	Activity [2]	GI50 [3]	Activity [4]	GI50 [5]	Activity [6]	inhibition [7]
COc1cc([C@@H]2c3cc4c(cc3[C@](O)(C3(O)CCCCC3)[C@H]3COC(=O)[C@H]23)OCO4)cc(OC)c1OC	90.8 nM	Active	64.9 nM	>70%	97.5 nM	–	–
COc1cc([C@@H]2c3cc4c(cc3[C@H](O)[C@H]3COC(=O)[C@H]23)OCO4)cc(OC)c1OC [PODOFILOX]	12 nM	Active	–	>70%	12 nM	25%	7%
COc1cc([C@@H]2c3cc4c(cc3[C@](O)(C3(O)CCSCC3)[C@H]3COC(=O)[C@@H]23)OCO4)cc(OC)c1OC	3320 nM	–	1780 nM	–	2620 nM	–	–
COc1cc([C@@H]2c3cc4c(cc3[C@@](O)(C3(O)CCCCC3)[C@H]3COC(=O)[C@H]23)OCO4)cc(OC)c1OC	547 nM	–	610 nM	–	859 nM	–	–
COc1cc([C@@H]2c3cc4c(cc3[C@](O)(C(O)(c3ccccc3)c3ccccc3)[C@H]3COC(=O)[C@H]23)OCO4)cc(OC)c1OC	376 nM	–	313 nM	–	281 nM	–	–
COc1cc([C@@H]2c3cc4c(cc3[C@H](C(C)C)[C@H]3COC(=O)[C@@H]23)OCO4)cc(OC)c1OC	79.5 nM	Active	84.1 nM	>70%	83.1 nM	35%	84.5%
COc1cc([C@@H]2c3cc4c(cc3[C@@](O)(C3(O)C5CCCC3CCC5)[C@H]3COC(=O)[C@H]23)OCO4)cc(OC)c1OC (stereo not given in full)	5680 nM	Active	6720 nM	>70%	6420 nM	15%	12%
COc1cc([C@@H]2c3cc4c(cc3[C@@](O)(C3(O)CCCC3)[C@H]3COC(=O)[C@H]23)OCO4)cc(OC)c1OC	1690 nM	–	2420 nM	–	2720 nM	–	–
COc1cc([C@@H]2c3cc4c(cc3C(=C(C)C)[C@H]3COC(=O)[C@@H]23)OCO4)cc(OC)c1OC	6440 nM	–	3780 nM	–	8280 nM	–	–
COc1cc([C@@H]2c3cc4c(cc3[C@](O)([C@@](C)(O)C(C)C)[C@H]3COC(=O)[C@H]23)OCO4)cc(OC)c1OC	1150 nM	–	1030 nM	–	1730 nM	–	–
COc1cc([C@@H]2c3cc4c(cc3[C@@]3(OC(C)(C)O[C@@H]3C)[C@H]3COC(=O)[C@H]23)OCO4)cc(OC)c1OC	6220 nM	–	5870 nM	–	5230 nM	–	–
COc1cc([C@@H]2c3cc4c(cc3[C@](O)(C3(O)CCCC3)[C@H]3COC(=O)[C@H]23)OCO4)cc(OC)c1OC	444 nM	Active	439 nM	>70%	451 nM	–	–
COc1cc([C@@H]2c3cc4c(cc3[C@](O)([C@](O)(c3ccccc3)C(C)C)[C@H]3COC(=O)[C@H]23)OCO4)cc(OC)c1OC	139 nM	Active	148 nM	>70%	159 nM	–	–
COc1cc([C@@H]2c3cc4c(cc3[C@](O)(C3(O)CCCCC3)[C@H]3COC(=O)[C@@H]23)OCO4)cc(OC)c1OC	3620 nM	–	1250 nM	–	2900 nM	–	–
COc1cc([C@@H]2c3cc4c(cc3[C@](O)(C3(O)CCC3)[C@H]3COC(=O)[C@H]23)OCO4)cc(OC)c1OC	191 nM	Active	219 nM	>70%	198 nM	–	–
COc1cc([C@@H]2c3cc4c(cc3[C@@](O)(C3(O)CCOCC3)[C@H]3COC(=O)[C@@H]23)OCO4)cc(OC)c1OC	8920 nM	Active	8010 nM	>70%	15400 nM	–	2.8%

Compound	GI50 [1]	Activity [2]	GI50 [3]	Activity [4]	GI50 [5]	Activity [6]	inhibition [7]
COc1cc([C@@H]2c3cc4c(cc3/C(=C(/C)C(C)C)[C@H]3COC(=O)[C@@H]23)OCO4)cc(OC)c1OC	7700 nM	–	4530 nM	–	10200 nM	–	–
COc1cc([C@@H]2c3cc4c(cc3[C@@](O)(C(O)(c3ccccc3)c3ccccc3)[C@H]3COC(=O)[C@H]23)OCO4)cc(OC)c1OC	874 nM	–	524 nM	–	528 nM	–	–
COc1cc([C@@H]2c3cc4c(cc3[C@](O)([C@](C)(O)C(C)C)[C@H]3COC(=O)[C@H]23)OCO4)cc(OC)c1OC	254 nM	–	181 nM	–	204 nM	–	–
COc1cc([C@@H]2c3cc4c(cc3[C@](O)(C3(O)CCOCC3)[C@H]3COC(=O)[C@@H]23)OCO4)cc(OC)c1OC	29 nM	Active	25.9 nM	>70%	26.8 nM	–	21.1%
COc1cc([C@@H]2c3cc4c(cc3[C@](O)([C@H](O)C3CC=CCC3)[C@H]3COC(=O)[C@H]23)OCO4)cc(OC)c1OC (stereo not given in full)	2030 nM	–	2430 nM	–	2510 nM	–	–
COc1cc([C@@H]2c3cc4c(cc3[C@](O)(C(C)(C)O)[C@H]3COC(=O)[C@H]23)OCO4)cc(OC)c1OC	577 nM	–	457 nM	–	598 nM	–	–
COc1cc([C@@H]2c3cc4c(cc3[C@](O)(C3(O)C5CCCC3CCC5)[C@H]3COC(=O)[C@H]23)OCO4)cc(OC)c1OC (stereo not given in full)	6.39 nM	Active	7.39 nM	>70%	5.14 nM	–	45.1%
COc1cc([C@@H]2c3cc4c(cc3[C@@H](O)[C@H]3COC(=O)[C@H]23)OCO4)cc(OC)c1OC [EPIPODOPHYLLOTOXIN]	60 nM	–	–	–	60 nM	–	–
C=C1c2cc3c(cc2[C@@H](c2cc(OC)c(OC)c(OC)c2)[C@@H]2C(=O)OC[C@H]12)OCO3	28.1 nM	–	66.8 nM	–	78.1 nM	–	–
COc1cc([C@@H]2c3cc4c(cc3[C@@](O)(C(C)(C)O)[C@H]3COC(=O)[C@H]23)OCO4)cc(OC)c1OC	1480 nM	–	511 nM	–	659 nM	–	–
COc1ccc([C@@](C)(O)[C@@]2(O)c3cc4c(cc3[C@@H](c3cc(OC)c(OC)c(OC)c3)[C@H]3C(=O)OC[C@@H]32)OCO4)cc1OC	2620 nM	–	4990 nM	–	4750 nM	–	–
COc1cccc2c1C(=O)c1c(O)c3c(c(O)c1C2=O)C[C@@](O)(C(=O)CO)C[C@@H]3O[C@H]1C[C@H](N)[C@H](O)[C@H](C)O1 [DOXORUBICIN HYDROCHLORIDE]	60.3 nM	–	65.5 nM	–	153 nM	–	–
CCC[C@@H](O)[C@@]1(O)c2cc3c(cc2[C@@H](c2cc(OC)c(OC)c(OC)c2)[C@H]2C(=O)OC[C@@H]21)OCO3	279 nM	–	288 nM	–	404 nM	–	–
COc1cc([C@@H]2c3cc4c(cc3[C@@]3(OC(C)(C)O[C@H]3C)[C@H]3COC(=O)[C@H]23)OCO4)cc(OC)c1OC	6020 nM	–	6140 nM	–	6560 nM	–	–
COc1cc([C@@H]2c3cc4c(cc3/C(=C(\c3ccccc3)C(C)C)[C@H]3COC(=O)[C@@H]23)OCO4)cc(OC)c1OC	6210 nM	–	14300 nM	–	11400 nM	–	–
